Measurements of several laboratories.
Compare with care: the assays were run in different laboratories.
Target: 5-hydroxytryptamine receptor 3A (HTR3A, Homo sapiens, UniProt P46098)
Tested at: 10 µM
Sequence (P46098 24-478, as in one of the studies): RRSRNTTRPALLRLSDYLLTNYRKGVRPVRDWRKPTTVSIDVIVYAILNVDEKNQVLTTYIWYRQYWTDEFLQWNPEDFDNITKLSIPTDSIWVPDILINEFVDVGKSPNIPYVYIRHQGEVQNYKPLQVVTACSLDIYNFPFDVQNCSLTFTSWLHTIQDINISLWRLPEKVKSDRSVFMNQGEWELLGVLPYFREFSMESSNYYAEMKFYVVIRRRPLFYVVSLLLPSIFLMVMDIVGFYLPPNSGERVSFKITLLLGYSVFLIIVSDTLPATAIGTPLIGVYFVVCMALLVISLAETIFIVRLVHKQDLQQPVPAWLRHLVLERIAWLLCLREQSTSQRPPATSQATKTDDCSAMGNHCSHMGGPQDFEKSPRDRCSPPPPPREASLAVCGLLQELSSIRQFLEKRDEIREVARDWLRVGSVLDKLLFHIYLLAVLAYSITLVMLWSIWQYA

SMILES | observed | technique | inhibition [%]
N#Cc1cc(Cn2c(N3CCCC3)nc3ccccc32)ccc1F | cell-free assay | – | -12.4
O=C1N=C(N2CCCCN2)S/C1=C\c1ccc(F)cc1O | ligand displacement | radioligand | 17
COc1cc2c3c(c1OC)-c1cc4c(cc1CC3N(CC1CC1)CC2c1ccccc1)OCO4 (stereo not shown) | ligand displacement | radioligand | -13.3
CCN(CC)c1ccc(C2Nc3ccc(C(=O)c4ccccc4)cc3NC3=C2C(=O)CC(C)(C)C3)cc1 (stereo not shown) | ligand displacement | radioligand | -5
CCCNc1nc2ccccc2n1Cc1ccc(Cl)cc1 | cell-free assay | – | -1.96
COc1cc(NC(C)=O)c(Cl)cc1C(=O)Nc1nccs1 | ligand displacement | radioligand | 15.9
CC[C@H](CC(=O)O)n1c(=O)c2ncccc2n(Cc2cn(C)c3cc(C)cc(C)c23)c1=O | cell-free assay | – | 0.31
O=C(c1ccc(Cl)cc1)N(Cc1ccccc1)C1CCCCC1 | ligand displacement | radioligand | 1.9
O=C(NC1C2CCN(CC2)C1Cc1cccnc1)c1cc2ccccc2o1 (stereo not shown) | ligand displacement | radioligand | 25
COc1cc(N[C@@H]2CCCC[C@]2(O)C(F)(F)F)ccc1F | cell-free assay | – | 11.6
